In the first test the target is T1, P2Y purinoceptor 1 (Meleagris gallopavo, UniProt P49652). The test is described as follows: Compound was evaluated for its agonistic activity towards P2Y purinoceptor 1 in turkey erythrocyte membranes; NE=No effect. The test is classed as functional, cell membranes. In a few lines: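 Turkey erythrocytes labeled 18–24 h at 37 °C with 2-[3H]myoinositol in inositol-free DMEM, then lysed in hypotonic buffer (5 mM sodium phosphate pH 7.4, 5 mM MgCl2, 1 mM EGTA) to make membranes. Phospholipase C was assayed with GTPγS and graded nucleotide concentrations at 30 °C for 5 min, pH 7.0 Hepes medium. Total [3H]inositol phosphates were measured by ion-exchange chromatography. EC50 came from four-parameter logistic fits, ≥3 experiments on separate membrane preparations, duplicate assays.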
T1 sequence (P49652 whole entry): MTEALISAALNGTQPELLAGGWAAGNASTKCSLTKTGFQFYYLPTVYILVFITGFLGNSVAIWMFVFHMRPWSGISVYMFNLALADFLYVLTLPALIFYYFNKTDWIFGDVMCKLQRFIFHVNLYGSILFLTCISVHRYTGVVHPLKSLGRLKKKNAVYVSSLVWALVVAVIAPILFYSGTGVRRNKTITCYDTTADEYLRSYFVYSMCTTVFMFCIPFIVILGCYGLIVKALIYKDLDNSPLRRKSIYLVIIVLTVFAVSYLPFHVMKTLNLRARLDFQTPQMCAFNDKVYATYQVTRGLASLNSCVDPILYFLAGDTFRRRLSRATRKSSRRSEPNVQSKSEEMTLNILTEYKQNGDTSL
Take `Nc1ncnc2c1ncn2[C@@H]1O[C@H](COP(O)(O)=S)[C@@H](O)[C@H]1O`: the EC50 entry is recorded as “Not Active”.

In a further test the target is T1, P2Y purinoceptor 1. As to the kind of experiment: Agonistic activity for P2Y purinoceptor 1 of turkey erythrocyte membranes. The format is functional. The method, boiled down: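 [³H]myoinositol-labeled washed turkey erythrocytes (18–24 h, 37 °C), membranes made by hypotonic lysis; phospholipase C measured as total [³H]inositol phosphates (ion-exchange) after 5 min at 30 °C with GTPγS, pH 7.0 Hepes medium. EC50 from four-parameter logistic fit; at least three experiments with different membrane preparations, duplicate assays.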
For `CCCCCCSc1nc(N)c2ncn([C@@H]3O[C@H](COP(=O)(O)O)[C@@H](O)[C@H]3O)c2n1`, the half-maximal effective concentration (EC50) is 60 nM.

Molecule `Nc1nc(SCCc2ccc([N+](=O)[O-])cc2)nc2c1ncn2[C@@H]1O[C@H](COP(O)(O)=S)[C@@H](O)[C@H]1O` registered an EC50 of 2360 nM.

In turn, `CCCCCCSc1nc(N)c2ncn(C3O[C@H](COP(O)(O)=S)[C@@H](O)[C@H]3O)c2n1` (stereo partly drawn) showed an EC50 of 2790 nM.

`Nc1nc(SCCc2ccc([N+](=O)[O-])cc2)nc2c1ncn2C1O[C@H](COP(=O)(O)OP(=O)(O)OP(=O)(O)O)[C@@H](O)[C@H]1O` (stereo partly drawn) yielded a half-maximal effective concentration (EC50) of 12 nM.

Molecule `Nc1nc(SCCc2ccc([N+](=O)[O-])cc2)nc2c1ncn2C1O[C@H](COP(=O)(O)O)[C@@H](O)[C@H]1O` (stereo partly drawn) displayed a half-maximal effective concentration (EC50) of 3000 nM.

`CCCCCCSc1nc(N)c2ncn(C3O[C@H](COP(=O)(O)OP(=O)(O)OP(=O)(O)O)[C@@H](O)[C@H]3O)c2n1` (stereo partly drawn) gave an EC50 of 10 nM.

Take `Nc1ncnc2c1ncn2C1O[C@H](COP(O)(=S)OP(=O)(O)OP(=O)(O)O)[C@@H](O)[C@H]1O` (stereo partly drawn): the EC50 came to 6280 nM.

As to `CCCCCCSc1nc(N)c2ncn([C@@H]3O[C@H](COP(O)(=S)OP(=O)(O)OP(=O)(O)O)[C@@H](O)[C@H]3O)c2n1` (stereo in doubt; 5aA), the concentration for a half-maximal effect (EC50) worked out at 17 nM.

`CCCCCCSc1nc(N)c2ncn([C@@H]3O[C@H](COP(O)(=S)OP(=O)(O)OP(=O)(O)O)[C@@H](O)[C@H]3O)c2n1` (stereo in doubt; 5aB) registered an EC50 of 21 nM.

Regarding `Nc1nc(SCCc2ccc([N+](=O)[O-])cc2)nc2c1ncn2[C@@H]1O[C@H](COP(O)(=S)OP(=O)(O)OP(=O)(O)O)[C@@H](O)[C@H]1O` (stereo in doubt; 5bA), a half-maximal effect (EC50) was put at 510 nM.

As to `Nc1nc(SCCc2ccc([N+](=O)[O-])cc2)nc2c1ncn2[C@@H]1O[C@H](COP(O)(=S)OP(=O)(O)OP(=O)(O)O)[C@@H](O)[C@H]1O` (stereo in doubt; 5bB), the EC50 was 890 nM.

Regarding `Nc1ncnc2c1ncn2[C@@H]1O[C@H](COP(=O)(O)OP(=O)(O)OP(=O)(O)O)[C@@H](O)[C@H]1O` [ADENOSINE TRIPHOSPHATE], the EC50 was found to be 6350 nM.

The values are drawn from ChEMBL document CHEMBL1132379, “2-thioether 5'-O-(1-thiotriphosphate)adenosine derivatives as new insulin secretagogues acting through P2Y-Receptors” (J Med Chem, 1999).
